Among the data in ChEMBL document CHEMBL1147872, “Syntheses of new tetrasubstituted thiophenes as novel anti-inflammatory agents” (Eur J Med Chem, 2007) are Activity and IC50 values, retold here.

The structures appear in SMILES notation. ≈ marks a conversion by molar mass, not a printed value. Calls of active or inactive are those of the source. The calls are words filed in the database; no cut-off is given here.

Common to all, as to assay type: functional
The nature of experiment [1]: Antioxidant activity assessed as nitric oxide radical scavenging activity at 0.6 ug/ml after 150 mins. The essentials: (§1)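 Sodium nitroprusside (10 mmol) in PBS at physiological pH was incubated with sample at 25 °C for 150 min in a 3 ml reaction. Aliquots taken every 30 min were mixed 1:1 with Griess reagent (1% sulphanilamide, 0.1% naphthylethylenediamine in 2% H3PO4), and absorbance was read at 546 nm. Runs were done in triplicate, and % scavenging was calculated against the blank.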

A short description of experiment [2]: Antioxidant activity assessed as nitric oxide radical scavenging activity at 0.2 ug/ml after 150 mins. The essentials: as §1
Experiment [3] is described as follows: Antioxidant activity assessed as nitric oxide radical scavenging activity at 1.0 ug/ml after 150 mins. The essentials:
as §1

Experiment [4] is described as follows: Antioxidant activity assessed as nitric oxide radical scavenging activity at 0.4 ug/ml after 150 mins. The essentials: as §1
Experiment [5] in a line: Inhibition of nitric oxide radical scavenging activity. The essentials: as §1
The nature of experiment [6]: Antioxidant activity assessed as nitric oxide radical scavenging activity at 0.8 ug/ml after 150 mins. The essentials: as §1
Experiment [7] in a line: Antioxidant activity assessed as nitric oxide radical scavenging activity at 0.1 ug/ml after 150 mins. Summed up: as §1
Experiment [8] can be described thus: Antioxidant activity assessed as nitric oxide radical scavenging activity at 1.2 ug/ml after 150 mins. Summed up: as §1
Experiment [9] has as its system Rattus norvegicus. The experiment in a line: Antiinflammatory activity in Albino rat assessed as protection against carrageenan-induced hind paw oedema at 100 mg/kg, po after 3 hrs. The essentials:
(§2)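 Rats (150–250 g, either sex) were fasted 18 h and grouped in sixes. Compounds or standards were given orally as a suspension in 5% DMSO. After 1 h, 0.1 ml of 1% carrageenin was injected subplantar into the right hind paw. Paw volume was read by mercury plethysmometer at once and at 3 h. % protection = 100(1−Vt/Vc) versus vehicle.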
(In general: The carrageenan paw model is a standard test of acute inflammation.)

Experiment [10] can be described thus: Antioxidant activity assessed as nitric oxide radical scavenging activity at 10 ug/ml after 150 mins. The essentials: as §1
Experiment [11] in a line: Antioxidant activity assessed as nitric oxide radical scavenging activity at 20 ug/ml after 150 mins. Summed up:
as §1

Experiment [12] can be described thus: Antioxidant activity assessed as nitric oxide radical scavenging activity at 5 ug/ml after 150 mins. Summed up: as §1
The subject of experiment [13] is Rattus norvegicus. Nature of the experiment: Antiinflammatory activity in Albino rat assessed as protection against carrageenan-induced hind paw oedema at 20 mg/kg, po after 3 hrs. Summed up: as §2
A short description of experiment [14]: Antioxidant activity assessed as nitric oxide radical scavenging activity at 15 ug/ml after 150 mins. Summed up:
as §1

A short description of experiment [15]: Antioxidant activity assessed as nitric oxide radical scavenging activity at 25 ug/ml after 150 mins. The essentials: as §1
The test system of experiment [16] is Rattus norvegicus. The experiment in a line: Antiinflammatory activity in Albino rat assessed as protection against carrageenan-induced hind paw oedema at 10 mg/kg, po after 3 hrs. The essentials:
as §2

Experiment [17] can be described thus: Antioxidant activity assessed as nitric oxide radical scavenging activity at 30 ug/ml after 150 mins. Summed up: as §1
The test system of another experiment is Mus musculus. The experiment in a line: Analgesic activity in Albino mouse assessed as protection against acetic acid-induced writhing at 10 mg/kg, ip within 30 mins. The conditions noted are these: route intraperitoneal. Summed up:
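Mice (20–25 g, either sex) starved 16 h, six per group, given 10 mg/kg i.p.; vehicle control received 1% DMSO at 0.5 ml/100 g. After 1 h, 0.1 ml of 3% acetic acid was given. Writhes were counted over 30 min, and the group mean was expressed as % inhibition versus control. Student's t-test was used.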
For orientation: An intraperitoneal irritant provokes the stretching counted in writhing tests.

Experiment [18] relates to Rattus norvegicus. Nature of the experiment: Antiinflammatory activity in Albino rat assessed as protection against carrageenan-induced hind paw oedema at 40 mg/kg, po after 3 hrs. Summed up:
as §2

The nature of experiment [19]: Antioxidant activity assessed as nitric oxide radical scavenging activity at 35 ug/ml after 150 mins. The essentials:
as §1

For orientation: IC50 means the concentration needed to halve the response being measured. A low value points to higher potency. For the molecule `O=C1O[C@H]([C@@H](O)CO)C(O)=C1O` [ASCORBIC ACID], the Activity in [1] was 39.3%; in experiment [2], 11.5%; in [3] it was 58.3%; in experiment [4] it was 29.5%; in experiment [6] it was 41.6%; in experiment [7], 2.98%. In addition, the Activity in experiment [8] is 70.2%. In [5], the IC50 came to 0.52 µg/mL (≈ 2.95 µM).

For `Cc1cccc(Nc2ccccc2C(=O)O)c1C` [MEFENAMIC ACID], the Activity in the experiment with Rattus norvegicus [9] is on record as 39%.

As for `Cc1ccc(Nc2sc(C(=O)c3ccc(C)cc3)c(C)c2C(=O)O)cc1`, the outcome in experiment [10], in experiment [11], in experiment [12], in [5], in experiment [14] and in [15] was inactive. The result in experiment [17] and in experiment [19] was inactive. For the same molecule, the Activity in the experiment with Rattus norvegicus [13] came out at 38%; with Rattus norvegicus [16], 35%; in the experiment with Mus musculus, 18%; with Rattus norvegicus [18] it was 38%.

On to `COC(=O)c1c(Nc2ccccc2)sc(C(=O)c2ccc(C)cc2)c1C`, for which the Activity was 3.16% in experiment [10]; 6.06% in experiment [11]; 2.08% in experiment [12]; 49% with Rattus norvegicus [13]; 4.59% in experiment [14]; 8.16% in experiment [15]. The Activity is 43% with Rattus norvegicus [16]; 9.35% in experiment [17]; 27% in the experiment with Mus musculus; 53% with Rattus norvegicus [18]; 10.2% in experiment [19]. This molecule also returned a 50% inhibitory concentration (IC50) in [5] of 171.43 µg/mL (≈ 469 µM).

Turning to `COc1ccc(Nc2sc(C(=O)c3ccc(OC)cc3)c(C)c2C(=O)O)cc1`, the Activity in [10] is 23.5%; in experiment [11], 32.5%; in experiment [12], 20.1%; with Rattus norvegicus [13], 75%; in experiment [14], 30.6%; in experiment [15] it was 38.5%. Further, the Activity in the experiment with Rattus norvegicus [16] stood at 72%; in experiment [17], 41.2%; in the experiment with Mus musculus, 22%; in the experiment with Rattus norvegicus [18], 69%; in experiment [19] it was 51%. Further, in experiment [5], the IC50 turned out to be 36.57 µg/mL (≈ 92 µM).

On to `COC(=O)c1c(Nc2ccc(C)cc2)sc(C(=O)c2ccc(OC)cc2)c1C`, for which the outcome in experiment [10], in experiment [11], in experiment [12], in experiment [5], in experiment [14] and in [15] was inactive. The result in experiment [17] and in experiment [19] was inactive. For the same molecule, the Activity in the experiment on Rattus norvegicus [13] was found to be 63%; with Rattus norvegicus [16], 50%; in the experiment with Mus musculus, 45%; in the experiment with Rattus norvegicus [18] it was 70%.

Turning to `COc1ccc(C(=O)c2sc(Nc3ccc(Cl)cc3)c(C(=O)O)c2C)cc1`, the result in [10], in experiment [11], in experiment [12], in [5], in experiment [14] and in experiment [15] was inactive. Moreover, the result in [17] and in experiment [19] was inactive. The Activity with Rattus norvegicus [13] was 49%; with Rattus norvegicus [16], 49%; in the experiment on Mus musculus, 30%; with Rattus norvegicus [18], 43%.

In the case of `COC(=O)c1c(Nc2ccc(F)cc2)sc(C(=O)c2ccc(OC)cc2)c1C`, the Activity in [10] is 14%; in [11] it was 18.1%; in experiment [12], 5.28%; in the experiment on Rattus norvegicus [13], 53%; in experiment [14], 15.2%; in experiment [15], 20.2%. Moreover, the Activity in the experiment on Rattus norvegicus [16] worked out at 36%; in experiment [17], 23.2%; with Mus musculus, 40%; in the experiment with Rattus norvegicus [18], 58%; in [19], 25.6%. The IC50 in [5] was 74.17 µg/mL (≈ 186 µM).
